# Laboratory results published in article PMC10127574 (ACS chemical biology, 2015).
# Read-outs that look alike come from different tables or passages of the source.
# Assays:
# [1] = biological target: T1, extracellular IDE (Homo sapiens, UniProt P14735); assay: cell-based IDE activity assay
# T1 sequence (P14735 1-1019): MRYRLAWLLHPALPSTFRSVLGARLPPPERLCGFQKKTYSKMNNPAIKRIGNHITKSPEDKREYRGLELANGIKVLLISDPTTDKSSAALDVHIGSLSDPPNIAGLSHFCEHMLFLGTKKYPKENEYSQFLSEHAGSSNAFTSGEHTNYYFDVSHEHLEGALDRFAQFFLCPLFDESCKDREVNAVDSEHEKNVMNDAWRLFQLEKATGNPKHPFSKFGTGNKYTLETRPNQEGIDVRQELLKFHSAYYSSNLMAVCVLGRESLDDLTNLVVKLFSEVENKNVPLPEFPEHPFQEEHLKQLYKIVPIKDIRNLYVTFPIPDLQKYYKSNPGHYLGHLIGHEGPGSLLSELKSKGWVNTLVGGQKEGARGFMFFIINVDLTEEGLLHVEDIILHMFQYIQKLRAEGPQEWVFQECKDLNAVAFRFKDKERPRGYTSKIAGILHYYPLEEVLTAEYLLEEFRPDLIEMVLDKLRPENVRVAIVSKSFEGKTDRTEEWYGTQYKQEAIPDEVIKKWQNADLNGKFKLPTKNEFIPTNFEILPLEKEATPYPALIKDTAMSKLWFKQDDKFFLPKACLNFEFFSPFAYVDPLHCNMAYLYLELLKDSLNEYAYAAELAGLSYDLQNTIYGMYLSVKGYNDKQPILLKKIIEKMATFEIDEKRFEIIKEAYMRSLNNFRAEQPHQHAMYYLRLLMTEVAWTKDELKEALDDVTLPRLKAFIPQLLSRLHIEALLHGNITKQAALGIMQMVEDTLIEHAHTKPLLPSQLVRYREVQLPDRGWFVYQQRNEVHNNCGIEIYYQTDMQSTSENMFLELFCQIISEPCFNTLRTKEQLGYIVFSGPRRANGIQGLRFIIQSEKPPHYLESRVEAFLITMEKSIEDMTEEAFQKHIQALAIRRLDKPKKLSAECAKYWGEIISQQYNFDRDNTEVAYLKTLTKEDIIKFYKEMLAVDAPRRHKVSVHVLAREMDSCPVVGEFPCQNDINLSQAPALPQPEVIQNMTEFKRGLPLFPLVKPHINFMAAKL
# Summary of the method: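 Extracellular IDE secreted by HEK-293 cells, harvested mechanically rather than by trypsin, served as the endogenous enzyme source. Activity was read by fluorescence polarization with fluoresceinated, biotinylated Aß peptide (FAßB) in DTT-free solutions. The primary screen used a nominal compound concentration of 6 μM. Confirmed hits were retested in dose-response format to give apparent IC50.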
# [2] = biological target: T2, recombinant wild-type IDE (WT-IDE) (Homo sapiens, UniProt P14735); assay: cell-free IDE activity assay with fluorogenic peptide substrate FRET1; format: biochemical
# T2 sequence (P14735 1-1019): T1 sequence (P14735 1-1019)
# [3] = biological target: T3, IDE (Homo sapiens, UniProt P14735); assay: insulin degradation, homogeneous time-resolved fluorescence-based assay; format: biochemical; settings: read-out: IC50^app in vitro, insulin; insulin as substrate; n=4
# T3 sequence (P14735 1-1019): T1 sequence (P14735 1-1019)
# [4] = test system: HEK-293 cells; assay: luminescence-based HEK cell viability; parameters: species or system human; settings: up to 100 μM
# [5] = biological target: T4, intracellular pools of IDE (Mus musculus, UniProt Q9JHR7); assay: intracellular IDE activity in BV-2 cells; format: cell-based; settings: 30 μM, 16 h, cell extracts
# T4 sequence (Q9JHR7 1-1019): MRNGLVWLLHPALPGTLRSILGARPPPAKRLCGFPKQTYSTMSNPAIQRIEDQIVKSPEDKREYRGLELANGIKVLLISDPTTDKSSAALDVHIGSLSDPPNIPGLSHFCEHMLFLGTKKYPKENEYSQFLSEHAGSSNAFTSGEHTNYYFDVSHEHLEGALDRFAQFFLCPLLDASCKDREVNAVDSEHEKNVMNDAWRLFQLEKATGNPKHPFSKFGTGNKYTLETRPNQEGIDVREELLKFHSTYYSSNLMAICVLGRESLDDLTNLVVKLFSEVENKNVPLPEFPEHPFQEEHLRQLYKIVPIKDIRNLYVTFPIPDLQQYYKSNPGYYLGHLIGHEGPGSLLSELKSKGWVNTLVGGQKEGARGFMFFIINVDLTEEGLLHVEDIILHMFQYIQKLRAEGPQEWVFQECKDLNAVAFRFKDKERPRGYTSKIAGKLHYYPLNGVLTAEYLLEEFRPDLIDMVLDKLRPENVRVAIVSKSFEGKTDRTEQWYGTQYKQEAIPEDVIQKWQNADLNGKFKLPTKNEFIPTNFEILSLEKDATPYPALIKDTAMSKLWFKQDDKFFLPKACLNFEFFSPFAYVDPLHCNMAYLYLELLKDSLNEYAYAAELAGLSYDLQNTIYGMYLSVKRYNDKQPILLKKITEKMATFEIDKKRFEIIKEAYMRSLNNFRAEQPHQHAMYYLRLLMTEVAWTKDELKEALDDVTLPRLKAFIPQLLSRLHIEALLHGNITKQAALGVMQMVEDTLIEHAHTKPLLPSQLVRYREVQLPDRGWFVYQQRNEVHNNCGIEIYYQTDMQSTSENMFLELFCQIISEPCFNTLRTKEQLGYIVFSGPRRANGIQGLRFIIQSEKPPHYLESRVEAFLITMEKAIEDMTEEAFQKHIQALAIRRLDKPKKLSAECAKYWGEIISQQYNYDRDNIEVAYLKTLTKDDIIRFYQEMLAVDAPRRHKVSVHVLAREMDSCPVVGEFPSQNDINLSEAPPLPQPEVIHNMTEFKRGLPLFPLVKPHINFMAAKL
# Summary of the method: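 BV-2 cells were treated 16 h with 30 μM compound, then conditioned medium was collected. Cells were washed in PBS, lysed hypotonically in 50 mM Tris-HCl at 4 °C, extruded through a needle and centrifuged. Extracts were diluted 1:200 (v:v). Activity was measured by avidin-agarose precipitation Aß degradation assay with FAßB. Mean ± SEM, 3 replications.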
# [6] = test system: cysteines (proteome-wide); assay: proteome-wide activity-based protein-profiling assay
# [7] = chemical stability in PBS; format: physicochemical
# [8] = liver microsome stability, human; format: in vitro ADME; settings: human liver microsomes
smiles,measurement,setting,value
"O=c1c2cc(F)ccc2sn1-c1cc(S(=O)(=O)N2CCOCC2)ccc1N1CCOCC1 [Compound 8, 5-fluoro-2-(2-morpholin-4-yl-5-morpholin-4-ylsulfonylphenyl)-1,2-benzothiazol-3-one]",IC50,"[1]; read-out: IC50^app cell-based, Table 2",110 nM
same,IC50,"[1]; read-out: IC50^app in cells, FAßB, Table 3, n=4",110 ± 12 nM
same,"BEI (binding efficiency index, pIC50^app/MW, kDa)",[2],15
same,IC50,"[2]; read-out: IC50^app cell-free, Table 2",63 nM
same,IC50,"[2]; read-out: IC50^app in vitro, FRET1, Table 3, n=5",63 ± 8.1 nM
same,IC50,[3],82 ± 20.2 nM
same,toxicity in cells,[4],no toxicity
same,inhibition of intracellular pools of IDE in BV-2 cells,[5],does not affect
same,reactivity with cysteines in proteome-wide activity-based protein profiling,[6],minimal reactivity
same,Chemical stability in PBS,[7],>> 48 hr.
same,"Liver microsome stability, Human",[8],> 120 min
